Results on 33 compounds are retold here after PubChem BioAssay AID602172 (The Scripps Research Institute Molecular Screening Center, 2012).

Calls of active or inactive are those of the source.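 Rule for the calls: active = DNA binding activation reaching at least 20% of the dioxin reference response; inactive = the rest.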

The target in one test is Aryl hydrocarbon receptor (Cavia porcellus). As to the kind of experiment: AHR transformation and DRE binding stimulation – cell lysate, guinea pig liver cytosol, radiometric EMSA, mechanism study for AHR activator project, late-stage follow-up (AID 602172). The conditions noted are these: radiometric gel. In outline:
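Material: guinea pig hepatic cytosol / Amount: cytosol at 8 mg protein per mL / Medium: HEDG buffer at pH 7.5 / Reagent: radiolabeled DRE DNA probe with poly[dI·dC] / Timing: compound exposure of cytosol 2.5 h, room temperature / Technique: radiometric EMSA with phosphorimaging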
As usually defined, the EC50 is the concentration that produces a half-maximal response. As to `Cc1ccc(-c2cc(-c3cccs3)[nH]n2)c(O)c1`, the 50% effective concentration (EC50) was 500 nM.

In the case of `Cc1nc(N)nc(Nc2ccc(Cl)cc2)c1Br`, the EC50 was 1000 nM.

Still in this test, the particulars now being: radiometric gel, at 10 µM, stronger effect = higher value.
As to `COc1ccccc1NC(=O)Nc1cccnc1`, the DNA binding activation (% of TCDD) was 10% (inactive).

On to `CC(=O)c1ccc(NC(=O)c2cc(Cl)nc3ccccc23)cc1`, for which the DNA binding activation (% of TCDD) is 5.3% (inactive).

Consider `COc1cc2ccccc2cc1C(=O)Nc1ccc(C)cc1`, for which the DNA binding activation (% of TCDD) was 67.8%.

Regarding `COc1ccccc1NC(=O)c1ccc(C(=O)Nc2ccccc2OC)nc1`, the DNA binding activation (% of TCDD) was 6.4% (inactive).

Take `CCOc1ccccc1NC(=O)c1ccc2nccnc2c1`: the DNA binding activation (% of TCDD) was 20% (inactive).

Consider `Cc1ccccc1-c1nc(-c2cccnc2)no1`, for which the DNA binding activation (% of TCDD) is 40.4%.

Take `Cc1c(-c2ccn[nH]2)cc(NC(=O)c2ccc(Cl)cc2)c(=O)n1N`: the DNA binding activation (% of TCDD) is 4.4% (inactive).

With `CCC(=O)Nc1cc(OC)c(NC(=O)c2ccccc2)cc1OC`, the DNA binding activation (% of TCDD) was 7% (inactive).

In the case of `COc1ccc(NC(=O)c2cccc3c(Br)cccc23)cc1`, the DNA binding activation (% of TCDD) is 18% (inactive).

For `O=C(Nc1ccon1)c1cnc2sccn2c1=O`, the DNA binding activation (% of TCDD) is 21%.

In the case of `COc1ccccc1NC(=O)c1ccc2c(c1)nnn2C`, the DNA binding activation (% of TCDD) is 15% (inactive).

`COC(=O)c1ccccc1NC(=O)Cn1ccnc1`: the DNA binding activation (% of TCDD) is 5.2% (inactive).

Regarding `Cn1c(C(=O)N2CCC(C(N)=O)CC2)cc2cc(Cl)ccc21`, the DNA binding activation (% of TCDD) is 27.8%.

For the compound `O=C(CN1CCOCC1)Nc1nc2ccc([N+](=O)[O-])cc2s1`, the DNA binding activation (% of TCDD) was 3.2% (inactive).

Turning to `Cn1c(N)c(C(=O)Nc2ccccc2F)sc1=S`, the DNA binding activation (% of TCDD) was 37%.

With `CCOC(=O)Cc1cc(-c2ccc(O)cc2)nc2ccc3ccccc3c12`, the DNA binding activation (% of TCDD) was 15.3% (inactive).

Regarding `COc1ccc(C(=O)Nc2cc(OC)c(NC(=O)c3ccco3)cc2OC)cc1`, the DNA binding activation (% of TCDD) was 10% (inactive).

For `Cc1csc(SCC(=O)Nc2ccc(Cl)cn2)n1`, the DNA binding activation (% of TCDD) is 7.8% (inactive).

For `COc1ccccc1C(=O)Nc1ccc(N2CCCCC2)cc1`, the DNA binding activation (% of TCDD) was 42%.

Regarding `CCOc1ccc(NC(=O)c2cc3ccccc3cc2OC)cc1`, the DNA binding activation (% of TCDD) was 46.8%.

`CN(C)c1nc(N)nc(-c2nc3ccccc3s2)n1`: the DNA binding activation (% of TCDD) is 58.6%.

In the case of `Cc1nnc(N2C(=O)c3cccc4c([N+](=O)[O-])ccc(c34)C2=O)s1`, the DNA binding activation (% of TCDD) is 3.7% (inactive).

Regarding `CN1CCN(CCCNC(=O)c2cc3c(-c4ccc(Cl)cc4)nn(C)c3s2)CC1`, the DNA binding activation (% of TCDD) was 5.4% (inactive).

Consider `Cc1ccc(Nc2ncccc2C(N)=O)cc1`, for which the DNA binding activation (% of TCDD) was 17.6% (inactive).

In the case of `O=C(Nc1cccc(Cl)c1)c1cccnn1`, the DNA binding activation (% of TCDD) was 21.6%.

With `CCOc1ccc(-c2cc(C)n3nc(C(N)=O)cc3n2)cc1`, the DNA binding activation (% of TCDD) is 8.2% (inactive).

On to `COc1ccc(Cl)cc1C(=O)Nc1ccc(N(C)C(C)=O)cc1`, for which the DNA binding activation (% of TCDD) is 20.2%.

On to `Cc1cc(Nc2ccc(Br)cc2)n2nc(C)nc2n1`, for which the DNA binding activation (% of TCDD) is 8.6% (inactive).

As to `O=C1c2ccccc2-c2nc3ccccc3nc21`, the DNA binding activation (% of TCDD) is 59.4%.

On to `CCCC(=O)Nc1nn(C)c2nc3cc(C)ccc3cc12`, for which the DNA binding activation (% of TCDD) is 12.1% (inactive).

Regarding `COc1cc2c(cc1NC(=O)Nc1ccc(C)cc1)oc1ccccc12`, the DNA binding activation (% of TCDD) was 17% (inactive).
